ABHD5-PLIN5 inh: ABHD5-PLIN5 protein interaction inhibition; 0.78% of 360,000 active; AID 602281; Q00G26+Q8WTS1; Split G. princeps luciferase complementation, luminescence, 4 h; inhibition, % at 4 µM;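 active = inhibition above the mean inhibition across every tested compound plus 3 SD, cut at about 22% in these data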;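 also: 0% = DMSO only wells and the 100% control is not disclosed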
NadD block: inhibitors of Staphylococcus aureus NadD; purified NadD enzyme, colorimetric absorbance read-out; inhibition, % at 20 µM; 0.78% of 360,000 active; in the data active = inhibition above about 26%
B2AR ag: activates human beta-2 adrenergic receptor causing internalization; Am2.2-beta2AR cells, FAP receptor internalization, flow cytometry; response, % (concentration not given with the values); 0.43% of 340,000 active; AID 504454;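 active = response above a set limit, near 3 SD of response in nonfluorescent compounds, cut at about 42% in these data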
GRK2 inh: blocks RNA aptamer binding to human GRK2; bead flow cytometry, FAM-aptamer displacement from GRK2; inhibition of aptamer binding, % at 10 µM; 0.59% of 330,000 active; AID 488847;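 active = inhibition of aptamer binding above 40%, roughly 3 SD of noise, on plates passing a quality check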;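 also: median bead fluorescence of bound FAM aptamer so fluorescent compounds give negative values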
SENP1 inh: SENP1 (human) catalytic domain inhibition; inhibition, % at 10 µM; Q9P0U3; recombinant SENP1 catalytic domain, CyPet-SUMO1-YPet FRET cleavage; 0.21% of 360,000 active; AID 624204;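 active = inhibition at least 30% at 10 µM, raw YFP signal under a set limit, fluorescence ratio 0.5 to 1.5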;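 also: 0% = enzyme with DMSO and 100% = no enzyme wells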
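system = hSENP1 catalytic domain, recombinant | reagent = SFCypet-SUMO1-SFYpet substrate at 25 nM | doses = one dose per compound, 10 µM, 0.5% DMSO | incubation = enzyme reaction for 50 min at room temperature, dark | measured by = FRET, CFP and YFP emission | controls = no-enzyme low, enzyme-DMSO high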
GRK2 CP1: confirmation of human GRK2 inhibitors displacing RNA aptamer | aptamer displacement, % at 10 µM | 4% of 2,000 active | shares compounds with GRK2 inh | bead-bound GRK2, FAM-aptamer displacement, flow cytometry | AID 504451;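 active = aptamer displacement above 40%, near three times the noise of non-fluorescent compounds, on plates passing quality checks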;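 also: negative values mostly reflect intrinsic compound fluorescence rather than true enhancement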
Aptamer quench 1: quenches fluorescent RNA aptamer, GRK2 hit artifact | AID 504521 | fluorescence change (kMESF span), kMESF (test concentration not listed) | Fluorescent RNA aptamer beads, quenching, flow cytometry; hits give high values | shares compounds with GRK2 inh | 110 tested, under 10 active;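 active = compounds whose bead fluorescence drops by more than 37 kMESF across the dose range, marking them as dye quenchers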
Aptamer quench SP: counter-screen for GRK2 aptamer inhibitors: fluorescent aptamer quenchers; AID 504580; Carboxyfluorescein RNA aptamer on beads, flow cytometry quenching; hits give low values; fluorescence response (% of DMSO), % at 10 µM; 2,000 tested, under 10 active; shares compounds with GRK2 inh;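 active = compounds that quench the bead-bound fluorescent RNA probe, cutting fluorescence to under half of the solvent control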;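 also: counterscreen run without GRK2 so only probe quenching by compound is measured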
GRK2 confirm 2: human GRK2 inhibition confirmation, cherry pick 2 | shares compounds with GRK2 inh | bead-bound GRK2, FAM-aptamer displacement, flow cytometry | inhibition of aptamer binding, % at 10 µM | 360 tested, under 10 active | AID 504782;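 active = inhibition of aptamer binding above 40%, about triple the noise seen with nonglowing compounds, on plates passing quality control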;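 also: negative values mostly come from compounds that fluoresce themselves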
FAM quench CP2: counter-screen for GRK2 binding hits: quenchers of fluorescent RNA aptamer; AID 588494; 360 tested, under 10 active; carboxyfluorescein RNA aptamer beads, flow cytometry quenching; hits give low values; fluorescence response vs DMSO, % at 10 µM; shares compounds with GRK2 inh;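 active = response vs DMSO under 50%, meaning signal dropped by over half, treated as fluorescence quencher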;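 also: labelled aptamer on streptavidin beads without GRK2 as a quench counter-screen; 100% = bead fluorescence of DMSO wells and lower means quenching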
An asterisk follows results filed as active; · = no result given; ! = not active in a repeat. Most compounds without a hit are left out; they make up all but 2.5% or so of the library.

SMILES	ABHD5-PLIN5 inh	NadD block	B2AR ag	GRK2 inh	SENP1 inh	GRK2 CP1	Aptamer quench SP	others
O=C(COc1coc(CN2CCCc3ccccc32)cc1=O)Nc1ccc([N+](=O)[O-])cc1	17	23	0	62*	-22	-5	100
C[C@@H]1CN([C@@H](C)CO)S(=O)(=O)c2ccc(Br)cc2O[C@@H]1CN(C)S(=O)(=O)c1cn(C)cn1	0	-1	·	·	0	·	·
O=C(OCC(=O)N1CCN(S(=O)(=O)c2ccccc2)CC1)C1CCC1	-8	1	13	59*	0	·	·	GRK2 confirm 2=13;FAM quench CP2=101
O=C(NC(=S)NCc1ccccc1)c1ccc2c(c1)OCO2	-5	0	-9	94*	2	·	·	GRK2 confirm 2=-35;FAM quench CP2=100
COc1ccc(C(=O)N(C)Cc2cnn(Cc3ccccc3)c2)cc1S(=O)(=O)N1CCOCC1	0	0	19	2	1	·	·
CC(=NOC(=O)c1ccc(I)cc1)c1nccs1	1	-9	·	·	6	·	·
O=C(Nc1cccc(-c2ccc(N3CCOCC3)nn2)c1)c1ccccc1	-9	-2	3	0	0	19	100	Aptamer quench 1=-1.6
CCOC(=O)/C(C#N)=C/c1c[nH]c2ccccc12	4	-2	-12	0	-30	·	·
Oc1c(CN2CCOCC2)cc(CN2CCOCC2)cc1CN1CCOCC1	5	3	-7	·	1	·	·
Cc1ccc(C2CC(=O)Nc3cc4c(cc32)OCCO4)s1 (centres undefined)	-4	2	1	6	2	-2	101
CC(C)=CC(=O)N1CCCC(N2CCN(c3ccc(F)cc3)CC2)C1 (centres undefined)	7	0	-4	0	1	·	·
Cc1ccc(-n2ncc3c2CC(C)(C)CC3NC(=O)CCc2c(C)noc2C)cc1 (centres undefined)	-7	-6	-3	1	1	·	·
S=c1[nH]nc(-c2cc(-c3ccccc3)n[nH]2)n1/N=C/c1cccc(Cl)c1	-5	24	1	0	3	·	·
COC(=O)c1[nH]c2c(c1C)C(=O)CCC2	-2	-3	-1	19	2	1	93
Nc1nc(N(Cc2ccccc2)Cc2ccccc2)nc(C(F)(F)F)n1	-8	-4	21	43*	1	·	·	GRK2 confirm 2=-6;FAM quench CP2=100
COc1ccc(-c2cn3nc(SCC(=O)NCC4CCCO4)ccc3n2)cc1 (centres undefined)	-3	8	-6	0	-93	·	·
CCCCCC(=O)Nc1cccc(C2=NOC3(C2)C[C@@H](C(N)=O)N(C(=O)c2cc([N+](=O)[O-])cc([N+](=O)[O-])c2)C3)c1 (some centres undefined)	12	18	-5	6	0	·	·
CN(Cc1ccc(F)cc1)C(=O)c1ccc(NS(=O)(=O)c2ccccc2)cc1	9	-3	2	2	0	·	·
Cc1ccc(NC(=O)COc2ccc(S(=O)(=O)N3CCOCC3)cc2)cc1	4	-6	8	1	-1	·	·
Cc1cc(C)n2nc(C(=O)N3CCCC(Nc4ccc(F)c(F)c4)C3)cc2n1 (centres undefined)	5	0	4	85*	0	·	·	GRK2 confirm 2=9;FAM quench CP2=102
CCn1c(C(=O)O)c(CC(=O)N(C)c2ccc(OC)cc2OC)c2ccccc21	3	1	-6	58*	2	6	75
CCc1ccc(/C=C/C(=O)c2ccc(N3CCOCC3)cc2)cc1	6	3	0	0	4	·	·
CCn1cc([N+](=O)[O-])c(C(=O)N2N=C(c3ccc4ccccc4c3)CC2c2ccccc2O)n1 (centres undefined)	8	29	2	1	-1	·	·
C=CCNC(=O)/C(=C/c1cn(-c2ccccc2)nc1-c1cccc([N+](=O)[O-])c1)NC(=O)c1ccccc1	3	5	-5	0	-10	·	·
COc1cc(/C=C/C(=O)NCC2CCCCC2)cc(OC)c1OC	-2	0	-2	63*	1	0	106
SMILES	ABHD5-PLIN5 inh	NadD block	B2AR ag	GRK2 inh	SENP1 inh	GRK2 CP1	Aptamer quench SP	others
CCOc1ccccc1NC(=O)c1nc(S(=O)(=O)Cc2ccccc2)ncc1Cl	-1	-3	23	1	2	·	·
COc1ccc(-c2nnc(C(C)Nc3cccc(C(=O)NC4CC4)c3)o2)cc1 (centres undefined)	-4	-2	-4	11	-1	2	100
Cc1ccc(-n2ncc3c(NCc4cccnc4)ncnc32)cc1C	10	-1	3	47*	1	-2	104
CCN(CC(=O)Nc1c(F)cccc1F)C(=O)C1CCCN(C(=O)c2ccc(Cl)cc2)C1 (centres undefined)	1	8	0	0	0	·	·
CC(Oc1ccc(C(=O)c2ccc(F)cc2)cc1)C(=O)N1CCOCC1 (centres undefined)	-19	4	-12	0	0	·	·
COC(=O)c1ccc(Oc2ccc3nnc(C)n3n2)cc1	5	2	21	0	4	·	·
COc1ccc(CCNC(=O)CN(c2cc([N+](=O)[O-])ccc2OC)S(C)(=O)=O)cc1OC	-1	-1	1	4	3	·	·
CCCC(=O)Nc1nc2ccc(OCC)cc2s1	0	-2	-8	1	-2	·	·
CCOC(=O)CC(NS(=O)(=O)c1ccc2[nH]cc(C(=O)O)c(=O)c2c1)c1ccc(OCC)c(OC)c1 (centres undefined)	4	1	-5	89*	-1	70*	100	Aptamer quench 1=-122
O=C(CCc1nc2ccccc2c(=O)[nH]1)Nc1ccc(F)c([N+](=O)[O-])c1	-2	9	7	46*	-31	1	108
CCOC(=O)c1c(C)oc2c1c(CN1CCN(C(=O)OCC)CC1)c(O)c1ccccc12	-20	11	8	2	-7	·	·
O=C(COC(=O)/C=C/c1cccc(C(F)(F)F)c1)NCc1cccs1	-12	5	7	1	3	·	·
Cc1ccc(-c2cn3nc(-c4ccccc4)c(-c4ccccc4)nc3n2)cc1	7	6	-137	66*	-38	3	103
CC1(C)Cc2cccc(OCC(=O)N3CCN(c4ccccc4F)CC3)c2O1	-5	-2	-6	2	3	·	·
CCOc1ccccc1C1c2[nH]c3ccccc3c2C[C@H]2C(=O)N(C3CCN(Cc4ccccc4)CC3)CC(=O)N12 (some centres undefined)	6	12	15	0	0	-13	101
O=Cc1ccc(Oc2nc(Cl)ncc2F)cc1	-6	-1	0	39	3	12	91
